# Source: ChEMBL document CHEMBL5543076, “Chromone-based small molecules for multistep shutdown of arachidonate pathway: Simultaneous inhibition of COX-2, 15-LOX and mPGES-1 enzymes” (Eur J Med Chem, 2024)
# Activity calls are given as the source filed them. The calls are words filed in the database; no cut-off is given here.
# Tests used:
# [1] = molecular target: T1, Prostaglandin G/H synthase 1 (Ovis aries, UniProt P05979); experiment: Inhibition of ovine COX-1 by colorimetric assay
# T1 sequence (P05979 whole entry): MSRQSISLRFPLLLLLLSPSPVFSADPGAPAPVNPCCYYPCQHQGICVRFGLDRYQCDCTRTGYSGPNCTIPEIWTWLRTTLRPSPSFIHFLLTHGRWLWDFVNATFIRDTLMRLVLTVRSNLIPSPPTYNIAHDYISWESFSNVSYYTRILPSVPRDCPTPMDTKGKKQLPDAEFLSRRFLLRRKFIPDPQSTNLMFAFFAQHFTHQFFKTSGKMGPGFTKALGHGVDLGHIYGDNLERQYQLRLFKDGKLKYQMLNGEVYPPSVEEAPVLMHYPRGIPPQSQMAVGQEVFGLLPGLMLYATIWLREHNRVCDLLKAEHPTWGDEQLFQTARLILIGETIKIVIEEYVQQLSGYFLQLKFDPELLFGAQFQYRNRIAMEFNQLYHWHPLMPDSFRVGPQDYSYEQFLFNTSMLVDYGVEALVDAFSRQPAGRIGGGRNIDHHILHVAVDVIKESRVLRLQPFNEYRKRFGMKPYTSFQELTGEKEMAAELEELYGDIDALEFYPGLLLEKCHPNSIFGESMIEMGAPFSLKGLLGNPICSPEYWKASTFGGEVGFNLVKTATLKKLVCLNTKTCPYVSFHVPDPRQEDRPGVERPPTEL
# In short: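 Ovine COX-1 enzyme kit, run following the manufacturer's instructions; IC50 reported as mean of three replicates.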
# Prostaglandin E synthase = molecular target: T2, Prostaglandin E synthase (Homo sapiens, UniProt O14684); experiment: Inhibition of human mPGE2S1 using PGH2 as substrate measured after 5 mins by ELISA method
# T2 sequence (O14684 whole entry): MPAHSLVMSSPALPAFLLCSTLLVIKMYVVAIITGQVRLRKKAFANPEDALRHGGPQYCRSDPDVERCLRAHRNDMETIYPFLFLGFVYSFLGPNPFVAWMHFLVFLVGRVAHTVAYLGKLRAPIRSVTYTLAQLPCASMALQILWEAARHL
# In short: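 Cell-free assay using microsomes from interleukin-1β-stimulated human A549 lung carcinoma cells as enzyme source. Reaction contained 20 μM PGH2 and 2.5 mM glutathione with serial inhibitor dilutions, 5 min at room temperature. Stopped with SnCl2, which converts leftover PGH2 to PGF2α. PGE2 measured by ELISA; IC50 ± SD from log dose–response curve.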
# [2] = Inhibition of soybean 15-LOX; parameters: species or system Glycine max
# In short: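 Soybean 15-LOX activity measured with a lipoxygenase inhibitor screening kit per the manufacturer's instructions; IC50 determined.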
# [3] = Toxicity in Wistar rat assessed as effect on epithelium measured after 8 days by H and E staining based analysis; conditions: in vivo, 192 h, time 8 day
# In short: (§1)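 Female Wistar rats dosed for eight days; stomachs then removed for gross inspection of ulceration and histology on H&E-stained sections.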
# [4] = Toxicity in Wistar rat assessed as congested vessels measured after 8 days by H and E staining based analysis; conditions: in vivo, 192 h, time 8 day; in short: as §1
# [5] = Toxicity in Wistar rat assessed as abundant submucosal infiltration measured after 8 days by H and E staining based analysis; conditions: in vivo, 192 h, time 8 day; in short: as §1
# RAW264.7 [6] = experiment: Antiinflammatory activity against LPS-induced mouse RAW264.7 cells assessed as upregulation of IL-10 level at 50 ug/ml incubated for 24 hrs by RT-PCR analysis relative to control; format: functional; conditions: dose 50 µg/ml
# [7] = Toxicity in Wistar rat assessed as dilation of submucosal blood vessels measured after 8 days by H and E staining based analysis; conditions: 192 h, time 8 day; in short: as §1
# RAW264.7 [8] = experiment: Antiinflammatory activity against LPS-induced mouse RAW264.7 cells assessed as downregulation of COX-2 level at 50 ug/ml incubated for 24 hrs by RT-PCR analysis relative to control; format: functional; conditions: dose 50 µg/ml
# Rattus norvegicus = experiment: Antiinflammatory activity in formalin-induced paw edema in Wistar rat model assessed as reduction in paw edema volume at 5 mg/kg, po administered once daily via gavage by 7 days by vernier caliper method; format: functional, organism-based; conditions: time 7.0 day
# RAW264.7 [9] = experiment: Antiinflammatory activity against LPS-induced mouse RAW264.7 cells assessed as downregulation of TNF-alpha level at 50 ug/ml incubated for 24 hrs by RT-PCR analysis relative to control; format: functional; conditions: dose 50 µg/ml
# RAW264.7 [10] = experiment: Antiinflammatory activity against LPS-induced mouse RAW264.7 cells assessed as downregulation of IL-1 beta level at 50 ug/ml incubated for 24 hrs by RT-PCR analysis relative to control; format: functional; conditions: dose 50 µg/ml
# RAW264.7 [11] = experiment: Antiinflammatory activity against LPS-induced mouse RAW264.7 cells assessed as downregulation of iNOS level at 50 ug/ml incubated for 24 hrs by RT-PCR analysis relative to control; format: functional; conditions: dose 50 µg/ml
# [12] = Toxicity in Wistar rat assessed as increase in submucosal inflammatory cells measured after 8 days by H and E staining based analysis; conditions: 192 h, time 8 day; in short: as §1
# RAW264.7 [13] = experiment: Cytotoxicity against mouse RAW264.7 cells measured after 72 hrs by MTT assay; format: functional, cell-based
# In short: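 RAW264.7 cells were seeded at 4 × 10³ per well with compound (100 to 0.4 μg/ml, in DMSO) for 72 h at 37 °C, 5% CO2. MTT (5 mg/ml solution) was added for 4 h, formazan dissolved in DMSO, and absorbance read at 490 nm.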
# [14] = Toxicity in Wistar rat assessed as effect on gastric ulcer measured after 8 days; conditions: in vivo, 192 h, time 8 day; in short: as §1
# [15] = Toxicity in Wistar rat assessed as effect on ulceration measured after 8 days by H and E staining based analysis; conditions: in vivo, 192 h, time 8 day; in short: as §1
smiles,measurement,setting,value
COC(=O)N/N=C/c1coc2ccccc2c1=O,IC50,[1],7.43 µM
same,IC50,Prostaglandin E synthase,3.7 µM
same,IC50,[2],2.77 µM
CN/N=C/c1coc2ccc(OC)cc2c1=O,IC50,[1],8.67 µM
same,IC50,[2],3.25 µM
COC(=O)N/N=C/c1coc2ccc(OC)cc2c1=O,IC50,[1],6.92 µM
same,IC50,[2],4.08 µM
O=C([O-])Cc1ccccc1Nc1c(Cl)cccc1Cl.[Na+] [DICLOFENAC SODIUM],Activity,[3],Non-Toxic
same,Activity,[4],Toxic
same,Activity,[5],Toxic
CN/N=C/c1coc2ccccc2c1=O,IC50,[1],4.04 µM
same,IC50,[2],4.44 µM
COc1ccc2occ(/C=N/NC(=O)OCc3ccccc3)c(=O)c2c1,Activity,RAW264.7 [6],43%
same,Activity,[7],Toxic
same,Activity,RAW264.7 [8],33%
same,Activity,Rattus norvegicus,Active
same,Activity,RAW264.7 [9],32%
same,Activity,RAW264.7 [10],54%
same,Activity,RAW264.7 [11],32%
same,IC50,[1],9.82 µM
same,Activity,[12],Toxic
same,Activity,[3],Non-Toxic
same,Activity,RAW264.7 [13],inactive
same,IC50,Prostaglandin E synthase,4.9 µM
same,IC50,[2],3.05 µM
same,Activity,[14],Non-Toxic
CN/N=C/c1coc2cc(OC)ccc2c1=O,IC50,[1],3.62 µM
same,IC50,[2],4.31 µM
Cc1ccc(-c2cc(C(F)(F)F)nn2-c2ccc(S(N)(=O)=O)cc2)cc1 [CELECOXIB],Activity,[15],Non-Toxic
same,IC50,Prostaglandin E synthase,20.1 µM
O=c1c(O)c(-c2ccc(O)c(O)c2)oc2cc(O)cc(O)c12 [QUERCETIN],IC50,[2],3.34 µM
COC(=O)N/N=C/c1coc2cc(OC)ccc2c1=O,IC50,[1],6.01 µM
same,IC50,[2],4.59 µM
COc1ccc2c(=O)c(/C=N/NC(=O)OCc3ccccc3)coc2c1,Activity,RAW264.7 [6],43%
same,Activity,[7],Toxic
same,Activity,RAW264.7 [8],33%
same,Activity,Rattus norvegicus,Active
same,Activity,RAW264.7 [9],32%
same,Activity,RAW264.7 [10],54%
same,Activity,RAW264.7 [11],32%
same,IC50,[1],11.1 µM
same,Activity,[12],Toxic
same,Activity,[3],Non-Toxic
same,Activity,RAW264.7 [13],inactive
same,IC50,Prostaglandin E synthase,2.8 µM
same,IC50,[2],2.39 µM
same,Activity,[14],Non-Toxic
O=C(N/N=C/c1coc2ccccc2c1=O)OCc1ccccc1,Activity,RAW264.7 [6],43%
same,Activity,RAW264.7 [8],33%
same,Activity,Rattus norvegicus,Active
same,Activity,RAW264.7 [9],32%
same,Activity,RAW264.7 [10],54%
same,Activity,RAW264.7 [11],32%
same,IC50,[1],12.2 µM
same,Activity,[3],Non-Toxic
same,Activity,RAW264.7 [13],inactive
same,Activity,[4],Toxic
same,IC50,Prostaglandin E synthase,4.1 µM
same,Activity,[5],Toxic
same,IC50,[2],1.72 µM
same,Activity,[14],Non-Toxic
